The target of experiment [1] is T1, Transient receptor potential cation channel subfamily A member 1 (Rattus norvegicus, UniProt Q6RI86). Kind of experiment: Agonist activity at rat TRPA1 expressed in HEK293 cells assessed as increase in intracellular Ca2+ concentration by Fluo-4-AM dye based spectrofluorimetry. The experiment is classed as cell-based.
The target in experiment [2] is T1, Transient receptor potential cation channel subfamily A member 1. The experiment can be described thus: Antagonist activity against rat TRPA1 expressed in HEK293 cells assessed as inhibition of AITC-induced increase in intracellular Ca2+ concentration by Fluo-4-AM dye based spectrofluorimetry. The experiment is classed as cell-based.
For experiment [3], the target named is Transient receptor potential cation channel subfamily M member 8 (Rattus norvegicus) (UniProt Q8R455). Kind of experiment: Agonist activity at rat TRPM8 expressed in HEK293 cells assessed as increase in intracellular Ca2+ concentration by Fluo-4-AM dye based spectrofluorimetry relative to ionomycin. The class given is cell-based. Summed up: (§1)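 Same stably transfected HEK293 Fluo-4 calcium assay: human TRPV1, rat TRPM8. Tyrode's buffer pH 7.4, 25 °C, ex 488/em 516 nm. Efficacy is the compound-evoked [Ca2+]i rise normalized to the maximal Ca2+ influx from 4 µM ionomycin. Means of at least 3 determinations.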
Transient receptor potential cation channel subfamily M member 8 (Rattus norvegicus), sequence (Q8R455 whole entry, looked up): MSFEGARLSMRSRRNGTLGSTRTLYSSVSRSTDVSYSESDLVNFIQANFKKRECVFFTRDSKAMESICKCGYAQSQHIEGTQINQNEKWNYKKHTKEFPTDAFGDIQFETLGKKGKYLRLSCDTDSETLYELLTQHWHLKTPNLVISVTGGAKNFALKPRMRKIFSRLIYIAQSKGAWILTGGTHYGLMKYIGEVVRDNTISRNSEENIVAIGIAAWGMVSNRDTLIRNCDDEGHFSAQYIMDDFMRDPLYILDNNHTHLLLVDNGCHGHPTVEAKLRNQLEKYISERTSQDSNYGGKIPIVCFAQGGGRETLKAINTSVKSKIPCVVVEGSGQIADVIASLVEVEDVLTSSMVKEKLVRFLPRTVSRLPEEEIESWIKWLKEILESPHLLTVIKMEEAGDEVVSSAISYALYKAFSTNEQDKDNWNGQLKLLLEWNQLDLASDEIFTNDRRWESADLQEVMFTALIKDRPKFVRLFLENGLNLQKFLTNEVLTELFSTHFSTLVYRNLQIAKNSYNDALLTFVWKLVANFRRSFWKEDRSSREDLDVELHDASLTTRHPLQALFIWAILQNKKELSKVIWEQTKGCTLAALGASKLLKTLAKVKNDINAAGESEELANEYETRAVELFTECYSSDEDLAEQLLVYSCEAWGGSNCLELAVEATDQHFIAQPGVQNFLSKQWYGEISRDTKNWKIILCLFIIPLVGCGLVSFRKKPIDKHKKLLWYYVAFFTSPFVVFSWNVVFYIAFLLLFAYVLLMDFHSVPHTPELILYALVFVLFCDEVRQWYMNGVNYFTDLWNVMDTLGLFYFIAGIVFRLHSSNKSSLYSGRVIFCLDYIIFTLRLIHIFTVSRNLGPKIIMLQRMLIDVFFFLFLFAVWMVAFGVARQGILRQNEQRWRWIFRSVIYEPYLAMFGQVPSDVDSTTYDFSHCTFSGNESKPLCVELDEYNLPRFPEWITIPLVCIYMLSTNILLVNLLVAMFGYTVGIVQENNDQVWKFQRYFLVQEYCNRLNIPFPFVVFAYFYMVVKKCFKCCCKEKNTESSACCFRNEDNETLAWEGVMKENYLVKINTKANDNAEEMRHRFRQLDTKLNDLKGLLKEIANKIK

Experiment [4] has as its target Transient receptor potential cation channel subfamily M member 8 (Rattus norvegicus, UniProt Q8R455). The experiment can be described thus: Antagonist activity against rat TRPM8 expressed in HEK293 cells assessed as inhibition of icilin-induced increase in intracellular Ca2+ concentration by Fluo-4-AM dye based spectrofluorimetry. The experiment is classed as cell-based.

Experiment [5] concerns the target T2, Transient receptor potential cation channel subfamily V member 1 (Homo sapiens, UniProt Q8NER1). Kind of experiment: Agonist activity at human TRPV1 expressed in HEK293 cells assessed as increase in intracellular Ca2+ concentration by Fluo-4-AM dye based spectrofluorimetry relative to ionomycin. The class given is cell-based. Summed up:
as §1

For experiment [6], the target named is T2, Transient receptor potential cation channel subfamily V member 1. Kind of experiment: Agonist activity at human TRPV1 expressed in HEK293 cells assessed as increase in intracellular Ca2+ concentration by Fluo-4-AM dye based spectrofluorimetry. The class given is cell-based. Summed up:
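HEK293 stably expressing human TRPV1 or rat TRPM8, grown in EMEM with non-essential amino acids, 10% FBS, 2 mM glutamine, 37 °C, 5% CO2. Fluo-4-AM loaded 1 h at room temperature; cells in Tyrode's buffer pH 7.4, about 100,000 per stirred cuvette. Fluorescence (ex 488/em 516 nm) read at 25 °C before and after various compound concentrations. EC50 from sigmoidal variable-slope fit; at least 3 determinations.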

Experiment [7] shares this target. The experiment can be described thus: Antagonist activity against human TRPV1 expressed in HEK293 cells assessed as inhibition of capsaicin-induced increase in intracellular Ca2+ concentration by Fluo-4-AM dye based spectrofluorimetry. The experiment is classed as cell-based.
Experiment [8] deals with T3, Transient receptor potential cation channel subfamily M member 8 (Homo sapiens, UniProt Q7Z2W7). The experiment can be described thus: Agonist activity at TRPM8 (unknown origin) relative to untreated control.
Experiment [9] deals with T3, Transient receptor potential cation channel subfamily M member 8. Kind of experiment: Agonist activity at TRPM8 (unknown origin).
The target of experiment [10] is Transient receptor potential cation channel subfamily A member 1 (Homo sapiens) (UniProt O75762). The experiment can be described thus: Antagonist activity against TRPA1 (unknown origin) assessed as reduction in H2O2-induced receptor activation at 400 uM.
Transient receptor potential cation channel subfamily A member 1 (Homo sapiens), sequence (O75762 whole entry): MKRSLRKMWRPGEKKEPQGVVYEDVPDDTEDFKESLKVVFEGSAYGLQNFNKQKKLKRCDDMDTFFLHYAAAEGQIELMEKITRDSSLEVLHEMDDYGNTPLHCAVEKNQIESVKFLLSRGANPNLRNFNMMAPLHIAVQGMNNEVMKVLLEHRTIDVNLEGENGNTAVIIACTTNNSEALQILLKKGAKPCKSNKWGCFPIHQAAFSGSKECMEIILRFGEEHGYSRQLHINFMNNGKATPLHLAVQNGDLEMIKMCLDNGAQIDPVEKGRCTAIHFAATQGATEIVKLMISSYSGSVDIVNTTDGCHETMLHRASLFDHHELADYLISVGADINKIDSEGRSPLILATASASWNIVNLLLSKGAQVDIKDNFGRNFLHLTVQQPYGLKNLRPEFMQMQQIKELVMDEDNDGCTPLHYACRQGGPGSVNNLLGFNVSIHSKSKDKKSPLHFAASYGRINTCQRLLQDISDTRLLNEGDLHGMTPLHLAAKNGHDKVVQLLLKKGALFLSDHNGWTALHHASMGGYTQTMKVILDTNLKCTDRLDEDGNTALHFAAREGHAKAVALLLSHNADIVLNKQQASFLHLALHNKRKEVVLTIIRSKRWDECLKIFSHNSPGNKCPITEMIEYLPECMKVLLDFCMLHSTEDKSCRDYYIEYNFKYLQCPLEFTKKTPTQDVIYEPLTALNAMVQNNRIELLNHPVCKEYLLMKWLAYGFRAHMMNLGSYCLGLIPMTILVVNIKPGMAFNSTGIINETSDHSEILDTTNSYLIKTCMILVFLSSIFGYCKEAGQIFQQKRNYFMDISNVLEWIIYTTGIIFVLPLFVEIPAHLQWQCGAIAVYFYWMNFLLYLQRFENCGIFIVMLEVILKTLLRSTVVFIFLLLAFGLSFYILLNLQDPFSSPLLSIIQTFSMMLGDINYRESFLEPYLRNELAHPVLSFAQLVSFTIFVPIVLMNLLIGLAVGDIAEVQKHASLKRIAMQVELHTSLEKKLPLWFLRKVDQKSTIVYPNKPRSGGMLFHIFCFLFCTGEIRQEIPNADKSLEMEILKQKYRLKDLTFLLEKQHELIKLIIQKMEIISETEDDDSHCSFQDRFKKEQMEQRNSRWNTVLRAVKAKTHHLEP

The results in this text go back to ChEMBL document CHEMBL3352014, “Effect of acyclic monoterpene alcohols and their derivatives on TRP channels” (Bioorg Med Chem Lett, 2014).

SMILES strings stand for the structures. Some results are limits rather than exact numbers.

T2 sequence (Q8NER1 whole entry): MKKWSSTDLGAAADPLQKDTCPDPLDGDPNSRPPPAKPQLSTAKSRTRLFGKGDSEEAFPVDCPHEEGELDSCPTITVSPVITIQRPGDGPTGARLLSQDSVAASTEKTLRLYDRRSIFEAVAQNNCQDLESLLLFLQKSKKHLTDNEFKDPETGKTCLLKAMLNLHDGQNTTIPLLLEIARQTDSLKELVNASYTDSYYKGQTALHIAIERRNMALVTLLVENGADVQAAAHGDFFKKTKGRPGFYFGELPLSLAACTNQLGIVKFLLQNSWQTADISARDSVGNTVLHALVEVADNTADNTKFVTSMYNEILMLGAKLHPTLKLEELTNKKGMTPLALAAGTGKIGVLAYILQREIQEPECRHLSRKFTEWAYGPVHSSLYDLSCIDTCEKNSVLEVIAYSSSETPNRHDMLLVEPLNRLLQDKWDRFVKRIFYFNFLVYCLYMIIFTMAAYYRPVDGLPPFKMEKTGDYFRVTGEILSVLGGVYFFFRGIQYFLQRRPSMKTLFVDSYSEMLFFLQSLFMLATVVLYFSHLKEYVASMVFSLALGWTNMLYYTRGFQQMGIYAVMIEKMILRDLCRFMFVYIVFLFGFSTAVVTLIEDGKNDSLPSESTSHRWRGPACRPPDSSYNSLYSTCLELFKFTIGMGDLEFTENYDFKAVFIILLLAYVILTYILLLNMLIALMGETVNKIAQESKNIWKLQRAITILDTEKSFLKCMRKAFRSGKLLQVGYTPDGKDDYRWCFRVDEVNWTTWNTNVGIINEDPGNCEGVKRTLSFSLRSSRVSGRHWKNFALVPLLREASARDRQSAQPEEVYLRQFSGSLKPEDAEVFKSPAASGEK
T1 sequence (Q6RI86 whole entry): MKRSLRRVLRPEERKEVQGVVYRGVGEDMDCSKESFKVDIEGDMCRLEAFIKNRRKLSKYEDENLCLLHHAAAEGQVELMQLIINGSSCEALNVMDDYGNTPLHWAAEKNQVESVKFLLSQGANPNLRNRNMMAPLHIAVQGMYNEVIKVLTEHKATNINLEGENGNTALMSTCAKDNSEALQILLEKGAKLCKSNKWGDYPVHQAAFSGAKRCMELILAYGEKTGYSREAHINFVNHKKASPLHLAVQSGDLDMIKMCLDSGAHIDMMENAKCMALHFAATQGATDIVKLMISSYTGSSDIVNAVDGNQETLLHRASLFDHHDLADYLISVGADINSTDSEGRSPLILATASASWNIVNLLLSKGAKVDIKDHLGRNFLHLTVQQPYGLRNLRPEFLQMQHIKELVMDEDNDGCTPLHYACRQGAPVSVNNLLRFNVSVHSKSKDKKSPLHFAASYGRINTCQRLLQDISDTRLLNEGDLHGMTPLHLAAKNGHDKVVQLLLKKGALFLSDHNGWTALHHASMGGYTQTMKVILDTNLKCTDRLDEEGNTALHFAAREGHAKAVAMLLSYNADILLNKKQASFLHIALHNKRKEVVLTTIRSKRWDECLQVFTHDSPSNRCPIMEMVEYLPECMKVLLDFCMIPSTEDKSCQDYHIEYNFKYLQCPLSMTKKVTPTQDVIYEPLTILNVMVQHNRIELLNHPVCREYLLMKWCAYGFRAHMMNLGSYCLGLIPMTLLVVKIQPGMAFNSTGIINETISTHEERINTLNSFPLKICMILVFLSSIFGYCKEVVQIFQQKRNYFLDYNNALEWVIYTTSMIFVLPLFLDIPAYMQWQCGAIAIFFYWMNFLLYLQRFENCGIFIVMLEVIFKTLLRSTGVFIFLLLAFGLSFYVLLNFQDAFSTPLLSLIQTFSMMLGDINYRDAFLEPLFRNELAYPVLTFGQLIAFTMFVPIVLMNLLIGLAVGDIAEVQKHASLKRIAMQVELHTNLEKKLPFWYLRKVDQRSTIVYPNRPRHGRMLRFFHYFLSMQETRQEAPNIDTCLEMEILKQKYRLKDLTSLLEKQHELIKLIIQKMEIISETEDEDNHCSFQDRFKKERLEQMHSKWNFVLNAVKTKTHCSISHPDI
Transient receptor potential cation channel subfamily M member 8 (Rattus norvegicus, UniProt Q8R455), sequence (Q8R455 whole entry): as the sequence (Q8R455 whole entry, looked up) above

As usually defined, the EC50 is the concentration needed to bring the measured effect to its halfway point. For orientation: IC50 means the concentration that inhibits the measured activity by half. As to `CC(C)=CCC/C(C)=C/CNC(=O)Nc1cccc(Cl)c1`, the EC50 was determined as 0.61 µM in [1] and 2.5 µM in experiment [6]. Further, the IC50 in experiment [2] was 0.48 µM; in [4] it was more than 100 µM; in experiment [7], 0.71 µM. The Efficacy is less than 10% in experiment [3] and 21.2% in experiment [5].

For `CC(C)=CCC/C(C)=C/CNC(=O)Cc1ccc(Cl)cc1`, the EC50 in [1] is 1.2 µM; in [6] it was 1.1 µM. Moreover, the IC50 in experiment [2] was found to be 1.4 µM; in [4], 3.8 µM; in [7], 0.89 µM. Besides, the Efficacy is less than 10% in experiment [3] and 57.5% in experiment [5].

On to `CC(C)=CCC/C(C)=C/CO` [GERANIOL], for which the Efficacy was 28% in experiment [8], less than 10% in experiment [3] and less than 10% in experiment [5]. In addition, the response in [9] was half-maximal at 5900 µM (EC50). For the same compound, the IC50 in experiment [2], in [4] and in experiment [7] was more than 100 µM each time.

Regarding `CC(C)=CCC/C(C)=C/COC(=O)CCc1ccccc1`, the EC50 in [1] was 0.39 µM; in experiment [6], 4 µM. Also, the IC50 is 0.17 µM in [2], more than 100 µM in experiment [4] and more than 100 µM in experiment [7]. The Efficacy is less than 10% in experiment [3] and 27.7% in experiment [5].

For `CC(C)=CCC/C(C)=C\CNC(=O)Oc1ccc(C(C)(C)C)cc1`, the EC50 in experiment [1] worked out at 0.018 µM; in [6], 6.5 µM. Besides, the IC50 is 0.029 µM in experiment [2], more than 100 µM in [4] and more than 100 µM in experiment [7]. For the same compound, the figures for the Efficacy in experiment [3] and in [5] were less than 10% and 15.8%, respectively.

As for `CC(C)=CCC/C(C)=C/CNC(=O)Oc1ccc(C(C)(C)C)cc1`, the EC50 in experiment [1] is 0.045 µM; in experiment [6], 10.7 µM. Also, the IC50 in experiment [2] came to 0.038 µM; in experiment [4], 86.5 µM; in experiment [7] it was 92.3 µM. Further, the Efficacy in experiment [3] was less than 10%; in experiment [5], 22.4%.

Turning to `CC(C)=CCC/C(C)=C/COC(=O)c1ccc(C)cc1`, the EC50 in experiment [1] was 0.33 µM; in experiment [6] it was 6 µM. Further, the IC50 in experiment [2] was 1 µM; in [4], more than 100 µM; in experiment [7], more than 100 µM. Moreover, the Efficacy was less than 10% in [3] and 17.6% in [5].

Regarding `CC(C)=CCC/C(C)=C\COC(=O)Nc1ccc(C(C)(C)C)cc1`, the EC50 in experiment [1] stood at 0.041 µM; in experiment [6], 7.8 µM. The IC50 in experiment [2] was 0.29 µM; in experiment [4], more than 100 µM; in experiment [7], 74.6 µM. In addition, the values for the Efficacy in experiment [3] and in [5] were less than 10% and 24%, respectively.

The inhibition is the change of the read-out against control, counted positive when it falls. Regarding `CC(=O)OCCC(C)CCC=C(C)C` (stereo not drawn) [CITRONELLYL ACETATE], in [10], the inhibition stood at 70%. For the same compound, the EC50 in experiment [1] was 12.2 µM. Further, the concentration for half-maximal inhibition (IC50) in [2], in [4] and in [7] was more than 100 µM each time. In addition, the Efficacy in experiment [3] and in experiment [5] was less than 10% in each case.
